This passage reports inhibition results from ChEMBL document CHEMBL1155459, “On-bead screening of a combinatorial fumaric acid derived peptide library yields antiplasmodial cysteine protease inhibitors with unusual peptide sequences” (J Med Chem, 2009).

Peptide text beside a SMILES is read from it.

A short description of test [1]: Inhibition of Plasmodium falciparum falcipain-2 after 12 hrs by fluorescence spectroscopy-based on-bead assay. The following applies: concentration not given here. More on the design: concentration or dose not given beside the values. Put shortly:
(§1)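 Library members on resin (PEGA, theoretical loading 0.40 mmol/g; added as DMSO suspension, 0.64 mM final inhibitor) preincubated with enzyme 12 h, then Cbz-Phe-Arg-AMC 40 μM added; AMC release followed by fluorescence (ex 380/em 460 nm). Kinetics compared with inhibitor-free amino-PEGA resin.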

Test [2] concerns the target Rhodesain (Trypanosoma brucei rhodesiense) (UniProt Q95PM0). The experiment in a line: Inhibition of Trypanosoma brucei rhodesiense rhodesain after 12 hrs by fluorescence spectroscopy-based on-bead assay. Also on record: concentration or dose not given beside the values. The following applies: concentration not given here. Put shortly: as §1

Sequence of Rhodesain (Trypanosoma brucei rhodesiense) (Q95PM0 1-450): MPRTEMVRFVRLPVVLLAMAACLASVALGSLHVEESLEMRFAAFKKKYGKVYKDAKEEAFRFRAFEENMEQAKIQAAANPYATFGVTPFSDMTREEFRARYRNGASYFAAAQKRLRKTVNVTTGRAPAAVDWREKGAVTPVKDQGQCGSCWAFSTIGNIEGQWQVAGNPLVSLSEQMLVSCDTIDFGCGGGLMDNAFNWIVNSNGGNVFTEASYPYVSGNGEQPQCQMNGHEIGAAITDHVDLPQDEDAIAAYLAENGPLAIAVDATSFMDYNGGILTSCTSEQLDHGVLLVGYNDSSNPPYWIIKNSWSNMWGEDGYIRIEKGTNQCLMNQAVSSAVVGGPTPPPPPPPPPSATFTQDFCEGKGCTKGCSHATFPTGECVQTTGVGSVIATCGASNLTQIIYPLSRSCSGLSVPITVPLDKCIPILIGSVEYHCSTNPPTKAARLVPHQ

Regarding `CC(C)C[C@H](NC(=O)[C@@H](NC(=O)[C@H](CCC(N)=O)NC(=O)/C=C/C(=O)NCC(=O)NCC(=O)N[C@@H](Cc1ccccc1)C(=O)O)c1ccccc1)C(=O)N[C@H](C(N)=O)C(C)C` (HELM PEPTIDE1{[O=C(/C=C/C(=O)[*:2])NCC(=O)NCC(=O)N[C@@H](Cc1ccccc1)C(=O)O].Q.[Phg].L.V.[am]}$$$$V2.0), the inhibition (commonly the drop in the measured response relative to a control, in per cent) in test [1] worked out at 50%; in test [2], 62%.

With `CC(C)C[C@H](NC(=O)[C@@H](NC(=O)[C@H](CCC(N)=O)NC(=O)/C=C/C(=O)NCC(=O)NCC(=O)N[C@@H](Cc1ccccc1)C(=O)O)C1CCCCC1)C(=O)N[C@H](C(N)=O)C(C)C` (HELM PEPTIDE1{[O=C(/C=C/C(=O)[*:2])NCC(=O)NCC(=O)N[C@@H](Cc1ccccc1)C(=O)O].Q.[O=C([C@@H](N[*:1])C1CCCCC1)[*:2]].L.V.[am]}$$$$V2.0), the inhibition in test [1] is 45%; in test [2], 71%.

Turning to `CC(C)[C@H](NC(=O)[C@@H](NC(=O)[C@@H](NC(=O)[C@H](C)NC(=O)/C=C/C(=O)N[C@@H](C)C(=O)NCC(=O)N[C@@H](Cc1ccccc1)C(=O)O)C1CCCCC1)C(C)C)C(N)=O` (HELM PEPTIDE1{[C[C@H](NC(=O)/C=C/C(=O)[*:2])C(=O)NCC(=O)N[C@@H](Cc1ccccc1)C(=O)O].A.[O=C([C@@H](N[*:1])C1CCCCC1)[*:2]].V.V.[am]}$$$$V2.0), the inhibition in test [1] amounted to 57%; in test [2] it was 34%.

`CC(=O)NC[C@H](NC(=O)/C=C/C(=O)NCC(=O)NCC(=O)N[C@@H](Cc1ccccc1)C(=O)O)C(=O)N[C@@H](CC(C)C)C(=O)N[C@H](C(=O)N[C@H](C(N)=O)C(C)C)C(C)C` (HELM PEPTIDE1{[O=C(/C=C/C(=O)[*:2])NCC(=O)NCC(=O)N[C@@H](Cc1ccccc1)C(=O)O].[O=C([C@H](CN[*:3])N[*:1])[*:2]].L.V.V.[am]}|PEPTIDE2{[ac]}$PEPTIDE1,PEPTIDE2,2:R3-1:R2$$$V2.0): the figures for the inhibition in test [1] and in test [2] were 41% and 54%, respectively.

With `CC[C@H](C)[C@H](NC(=O)[C@H](CCC(N)=O)NC(=O)/C=C/C(=O)N[C@@H](C)C(=O)NCC(=O)N[C@@H](Cc1ccccc1)C(=O)O)C(=O)N[C@H](C(=O)N[C@H](C(N)=O)C(C)C)C(C)C` (HELM PEPTIDE1{[C[C@H](NC(=O)/C=C/C(=O)[*:2])C(=O)NCC(=O)N[C@@H](Cc1ccccc1)C(=O)O].Q.I.V.V.[am]}$$$$V2.0), the inhibition amounted to 54% in test [1] and 38% in test [2].

In the case of `CC(C)C[C@H](NC(=O)[C@H](Cc1ccccc1)NC(=O)[C@H](Cc1ccccc1)NC(=O)/C=C/C(=O)N[C@@H](C)C(=O)NCC(=O)N[C@@H](Cc1ccccc1)C(=O)O)C(=O)N[C@H](C(N)=O)C(C)C` (HELM PEPTIDE1{[C[C@H](NC(=O)/C=C/C(=O)[*:2])C(=O)NCC(=O)N[C@@H](Cc1ccccc1)C(=O)O].F.F.L.V.[am]}$$$$V2.0), the inhibition in test [1] turned out to be 47%; in test [2] it was 54%.

With `CC(=O)NC[C@H](NC(=O)/C=C/C(=O)N[C@@H](C)C(=O)NCC(=O)N[C@@H](Cc1ccccc1)C(=O)O)C(=O)N[C@@H](CC(C)C)C(=O)N[C@H](C(=O)N[C@H](C(N)=O)C(C)C)C(C)C` (HELM PEPTIDE1{[C[C@H](NC(=O)/C=C/C(=O)[*:2])C(=O)NCC(=O)N[C@@H](Cc1ccccc1)C(=O)O].[O=C([C@H](CN[*:3])N[*:1])[*:2]].L.V.V.[am]}|PEPTIDE2{[ac]}$PEPTIDE1,PEPTIDE2,2:R3-1:R2$$$V2.0), the results for the inhibition in test [1] and in test [2] were 35% and 60%, respectively.

Consider `CC(C)[C@H](NC(=O)[C@@H](NC(=O)[C@H](Cc1ccccc1)NC(=O)[C@H](C)NC(=O)/C=C/C(=O)NCC(=O)NCC(=O)N[C@@H](Cc1ccccc1)C(=O)O)C(C)C)C(N)=O` (HELM PEPTIDE1{[O=C(/C=C/C(=O)[*:2])NCC(=O)NCC(=O)N[C@@H](Cc1ccccc1)C(=O)O].A.F.V.V.[am]}$$$$V2.0), for which the inhibition turned out to be 27% in test [1] and 48% in test [2].

On to `CC(C)C[C@H](NC(=O)[C@H](Cc1ccccc1)NC(=O)/C=C/C(=O)N[C@@H](C)C(=O)NCC(=O)N[C@@H](Cc1ccccc1)C(=O)O)C(=O)N[C@@H](C)C(=O)N[C@H](C(N)=O)C(C)C` (HELM PEPTIDE1{[C[C@H](NC(=O)/C=C/C(=O)[*:2])C(=O)NCC(=O)N[C@@H](Cc1ccccc1)C(=O)O].F.L.A.V.[am]}$$$$V2.0), for which the inhibition in test [1] came to 45%; in test [2] it was 49%.

`CC(=O)NC[C@H](NC(=O)/C=C/C(=O)NCC(=O)NCC(=O)N[C@@H](Cc1ccccc1)C(=O)O)C(=O)N[C@H](C(=O)N[C@@H](CC(C)C)C(=O)N[C@H](C(N)=O)C(C)C)c1ccccc1` (HELM PEPTIDE1{[O=C(/C=C/C(=O)[*:2])NCC(=O)NCC(=O)N[C@@H](Cc1ccccc1)C(=O)O].[O=C([C@H](CN[*:3])N[*:1])[*:2]].[Phg].L.V.[am]}|PEPTIDE2{[ac]}$PEPTIDE1,PEPTIDE2,2:R3-1:R2$$$V2.0): the inhibition in test [1] turned out to be 38%; in test [2] it was 66%.

On to `CC(C)[C@H](NC(=O)[C@H](C)NC(=O)[C@@H](NC(=O)[C@H](Cc1ccccc1)NC(=O)/C=C/C(=O)NCC(=O)NCC(=O)N[C@@H](Cc1ccccc1)C(=O)O)C1CCCCC1)C(N)=O` (HELM PEPTIDE1{[O=C(/C=C/C(=O)[*:2])NCC(=O)NCC(=O)N[C@@H](Cc1ccccc1)C(=O)O].F.[O=C([C@@H](N[*:1])C1CCCCC1)[*:2]].A.V.[am]}$$$$V2.0), for which the inhibition turned out to be 65% in test [1] and 48% in test [2].

In the case of `CC(C)C[C@H](NC(=O)[C@@H](NC(=O)[C@H](CCC(N)=O)NC(=O)/C=C/C(=O)N[C@@H](C)C(=O)NCC(=O)N[C@@H](Cc1ccccc1)C(=O)O)C1CCCCC1)C(=O)N[C@H](C(N)=O)C(C)C` (HELM PEPTIDE1{[C[C@H](NC(=O)/C=C/C(=O)[*:2])C(=O)NCC(=O)N[C@@H](Cc1ccccc1)C(=O)O].Q.[O=C([C@@H](N[*:1])C1CCCCC1)[*:2]].L.V.[am]}$$$$V2.0), the inhibition in test [1] was found to be 47%; in test [2], 52%.

As for `CC(C)C[C@H](NC(=O)[C@H](C)NC(=O)/C=C/C(=O)N[C@@H](C)C(=O)NCC(=O)N[C@@H](Cc1ccccc1)C(=O)O)C(=O)N[C@H](C(=O)N[C@H](C(N)=O)C(C)C)C(C)C` (HELM PEPTIDE1{[C[C@H](NC(=O)/C=C/C(=O)[*:2])C(=O)NCC(=O)N[C@@H](Cc1ccccc1)C(=O)O].A.L.V.V.[am]}$$$$V2.0), the values for the inhibition in test [1] and in test [2] were 40% and 59%, respectively.

`CC[C@H](C)[C@H](NC(=O)[C@H](CC(N)=O)NC(=O)/C=C/C(=O)N[C@@H](C)C(=O)NCC(=O)N[C@@H](Cc1ccccc1)C(=O)O)C(=O)N[C@@H](C)C(=O)N[C@H](C(N)=O)C(C)C` (HELM PEPTIDE1{[C[C@H](NC(=O)/C=C/C(=O)[*:2])C(=O)NCC(=O)N[C@@H](Cc1ccccc1)C(=O)O].N.I.A.V.[am]}$$$$V2.0): the inhibition in test [1] was determined as 38%; in test [2], 17%.

Regarding `CC(C)[C@H](NC(=O)[C@@H](NC(=O)[C@H](Cc1ccccc1)NC(=O)[C@H](Cc1ccccc1)NC(=O)/C=C/C(=O)NCC(=O)NCC(=O)N[C@@H](Cc1ccccc1)C(=O)O)C(C)C)C(N)=O` (HELM PEPTIDE1{[O=C(/C=C/C(=O)[*:2])NCC(=O)NCC(=O)N[C@@H](Cc1ccccc1)C(=O)O].F.F.V.V.[am]}$$$$V2.0), the inhibition in test [1] turned out to be 60%; in test [2] it was 51%.
